Screening results from PubChem BioAssay.
Sampled rows, rich in hits. Any-hit rate of the full collection: about 3%.
SENP7 inh – blocks the human protease SENP7. Q9BQF6. recombinant SENP7, Z-RLRGG-aminoluciferin luminescence, 40 min. inhibition, % at 5 µM. actives 1.5% (n = 330,000). AID 434973;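 active = inhibition above about 50% at the single test dose, limit read from the data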;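 note: plate controls were DMSO with enzyme for no effect and no enzyme buffer wells for full effect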
UBC13 inh – human UBC13 polyubiquitination inhibition; P61088; UBC13 polyubiquitin chain formation, TR-FRET; inhibition, % at 20 µM; actives 0.47% (n = 330,000); AID 485273; in the data active = inhibition above about 45%, passing the limit was not always enough
Target sequence (P61088 whole entry, looked up): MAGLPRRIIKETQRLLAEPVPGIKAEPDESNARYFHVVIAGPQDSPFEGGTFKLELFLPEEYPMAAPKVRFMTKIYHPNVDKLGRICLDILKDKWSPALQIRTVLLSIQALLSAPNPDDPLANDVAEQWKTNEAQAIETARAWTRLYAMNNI
SENP6 block – blocks the human protease SENP6. inhibition, % at 10 µM. actives 1.8% (n = 330,000). Recombinant SENP6 catalytic domain, aminoluciferin luminescence;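 active = inhibition above about 50% at the single tested dose, limit read from the data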;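 note: plate controls were DMSO wells with enzyme for no effect and DMSO wells lacking enzyme for full effect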
SENP8 block-1 – inhibitors of human SENP8 protease; Q96LD8; recombinant SENP8, Nedd8 substrate fluorescence; inhibition, % at 20 µM; actives 0.64% (n = 360,000); AID 602440; in the data active = inhibition mostly above about 40%, no sharp cut-off; inactive = mostly below about 27%
Target sequence (Q96LD8 whole entry, looked up): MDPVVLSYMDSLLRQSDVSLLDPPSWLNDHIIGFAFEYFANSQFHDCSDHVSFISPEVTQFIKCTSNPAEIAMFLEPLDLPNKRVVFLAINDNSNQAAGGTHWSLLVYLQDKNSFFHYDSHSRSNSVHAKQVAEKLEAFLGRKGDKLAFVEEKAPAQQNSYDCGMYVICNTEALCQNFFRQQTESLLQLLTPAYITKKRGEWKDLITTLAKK
Apaf-1 inh – blocks human Apaf-1 apoptosome activity | O14727 | reconstituted apoptosome caspase-3 activity, DEVD-Rh110 fluorescence | inhibition, % at 20 µM | actives 0.71% (n = 330,000) | AID 489030; active = inhibition of at least 40% at 20 µM;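 note: plate controls were DMSO wells for no effect and DEVD-CHO caspase inhibitor wells for full effect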
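System: reconstituted apoptosome with Apaf-1, cytochrome c, caspase-9, procaspase-3, dATP; Signal: Rh110 fluorescence intensity; Schedule: 30 min compound preincubation, 50 min activation, room temperature; Reagent: cytochrome c trigger plus (Z-DEVD)2-Rh110 caspase-3 substrate.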
SENP8 block-2 – SENP8 protease inhibition | Q96LD8 | purified SENP8, Z-RLRGG-aminoluciferin cleavage, luminescence | inhibition, % at 10 µM | actives 1.2% (n = 330,000) | AID 2540; in the data active = inhibition above about 50%
* = called active by the depositor.

Results for Oc1ccc(-c2csc(Nc3ncccn3)n2)cc1 ?
SENP7 inh: 72*; UBC13 inh: 12; SENP6 block: 37; SENP8 block-1: 10; Apaf-1 inh: -16; SENP8 block-2: 56*

What do the screens show for `N#C/C=C1/NC(=O)c2ccccc2S1`?
SENP7 inh: 7; UBC13 inh: 1; SENP6 block: -1; SENP8 block-1: 44*; Apaf-1 inh: -26; SENP8 block-2: -4

Results for O=C1c2ccc3c4c(ccc(c24)C(=O)N1c1cccc(O)c1)CC3 ?
SENP7 inh: 1; UBC13 inh: -5; SENP6 block: 17; SENP8 block-1: -155; Apaf-1 inh: -6; SENP8 block-2: -2

Results for COC(=O)CCC(=O)OC1(C)C(=O)C2=CN(CCc3ccccn3)C(c3ccc(OC)cc3)=CC2=C(Br)C1=O (stereo not given) ?
SENP7 inh: 8; UBC13 inh: -88; SENP6 block: 45; SENP8 block-1: -144; Apaf-1 inh: 73*; SENP8 block-2: 19

How did O=C(/C=C/c1ccc(Cl)cc1Cl)Nc1ccncc1 do in these assays?
SENP7 inh: 43; UBC13 inh: 10; SENP6 block: 78*; SENP8 block-1: 15; Apaf-1 inh: 6; SENP8 block-2: 56*

What do the screens show for `Cc1cc(Br)c2nc(-c3ccccc3)c(Cc3cccc(Cl)c3)n2c1`?
SENP8 block-1: -33

Results for COc1ccc(/C=C/c2nc3sc4c(c3c(=O)o2)CCC4)cc1 ?
SENP7 inh: 12; UBC13 inh: -8; SENP6 block: 17; SENP8 block-1: -11; Apaf-1 inh: 12; SENP8 block-2: 9

How did Cc1ccccc1S(=O)(=O)NNC(=O)C(=O)NNc1ccccn1 do in these assays?
SENP7 inh: 14; UBC13 inh: 4; SENP6 block: 19; SENP8 block-1: 16; Apaf-1 inh: 3; SENP8 block-2: 7

Results for Cc1ccc(N=Cc2cccc(O)c2O)c(C)c1 ?
SENP7 inh: 6; UBC13 inh: -6; SENP6 block: 31; SENP8 block-1: 110*; Apaf-1 inh: 93*; SENP8 block-2: 7

What do the screens show for `CC(=O)Nc1ccc2c(c1)OCCOCCOc1cc(NC(C)=O)ccc1OCCOCCOCCO2`?
SENP7 inh: 2; UBC13 inh: 1; SENP6 block: -14; Apaf-1 inh: -10; SENP8 block-2: -2

Results for O=C(Nc1ccc([N+](=O)[O-])cn1)c1ccc2c(c1)OCO2 ?
SENP7 inh: 67*; UBC13 inh: -1; SENP6 block: 24; SENP8 block-1: 9; Apaf-1 inh: -1; SENP8 block-2: -14

What do the screens show for `N#CC1=C(N)C(C#N)(C#N)[C@H](c2ccoc2)[C@H]2CN(Cc3ccccc3)CC=C12`?
SENP7 inh: 77*; UBC13 inh: -19; SENP6 block: 91*; SENP8 block-1: -498; Apaf-1 inh: 59*; SENP8 block-2: 84*

Results for Cc1cc2c(=Cc3ccc(N(C)C)cc3)c3ccccc3n2[n+]1C ?
SENP8 block-1: 43*

Results for O=C(Nc1nc2ccccc2[nH]1)c1ccc([N+](=O)[O-])cc1 ?
SENP7 inh: 85*; UBC13 inh: 4; SENP6 block: 43; SENP8 block-1: 23; Apaf-1 inh: -5; SENP8 block-2: 15

What do the screens show for `CCc1ccc2c(c1)c(N=NC1=NC(=O)CS1)c(O)n2CC`?
SENP7 inh: 0; UBC13 inh: -37; SENP6 block: -32; SENP8 block-1: 42*; Apaf-1 inh: 9; SENP8 block-2: -7

What do the screens show for `O=C(COC(=O)[C@H](Cc1c[nH]c2ccccc12)NC(=O)c1ccc(Cl)cc1)Nc1ccc2c(c1)OCO2`?
SENP7 inh: -2; UBC13 inh: -1; SENP6 block: -10; SENP8 block-1: 18; Apaf-1 inh: 0; SENP8 block-2: 0

How did Cc1nc(-c2cc(-c3nc(-c4ccc(C(F)(F)F)cc4)no3)no2)cs1 do in these assays?
SENP7 inh: 0; UBC13 inh: -20; SENP6 block: -4; SENP8 block-1: -3; Apaf-1 inh: 3; SENP8 block-2: 0

What do the screens show for `COc1cc2c(c(OC)c1OC)-c1ccc(NCc3ccccc3)c(=O)cc1C(NC(C)=O)CC2` (stereo not given)?
SENP8 block-1: -430

Results for Cc1ccc(C(C)C)cc1-n1nnc(-c2cccc(Cc3ccc4ccccc4c3)c2)c1C(C)O (stereo not given) ?
SENP8 block-1: 8

How did Cc1ccc(N=Nc2c(C)[nH]n(C(N)=S)c2=O)cc1 do in these assays?
SENP7 inh: 63*; UBC13 inh: -33; SENP6 block: 79*; SENP8 block-1: 18; Apaf-1 inh: 3; SENP8 block-2: 74*

Results for CN(/N=C/c1ccc2c(c1)OCO2)c1ccccc1 ?
SENP7 inh: 57*; UBC13 inh: -8; SENP6 block: 63*; SENP8 block-1: 19; Apaf-1 inh: 15; SENP8 block-2: 64*

Results for C/C=C(\C)C(=O)NCCN1C2=NC[C@@H](C)N2C[C@H]1Cc1ccc(O)cc1 ?
SENP7 inh: 0; UBC13 inh: 4; SENP6 block: -16; SENP8 block-1: 25; Apaf-1 inh: -4; SENP8 block-2: 15

What do the screens show for `CC(C)Cn1c(O)c(/C=C2\C=NN=C2c2ccccc2)sc1=S`?
SENP7 inh: -1; UBC13 inh: 6; SENP6 block: -20; SENP8 block-1: 40*; Apaf-1 inh: 21; SENP8 block-2: -9

Results for O=C(Nc1cccc(Cl)c1)Nc1cccc(C(=O)O)c1 ?
SENP7 inh: 93*; UBC13 inh: -11; SENP6 block: 96*; SENP8 block-1: 26; Apaf-1 inh: -5; SENP8 block-2: 87*

How did O=C1/C(=C\c2cc(Br)cc(Br)c2O)SC(=S)N1Cc1ccccc1 do in these assays?
SENP7 inh: -5; UBC13 inh: -55; SENP6 block: 13; SENP8 block-1: 40*; Apaf-1 inh: 21; SENP8 block-2: 4

What do the screens show for `Cc1ccc2cc(NC(=O)c3cccc(F)c3)ccc2n1`?
SENP7 inh: 40; UBC13 inh: 5; SENP6 block: 58*; SENP8 block-1: 25; Apaf-1 inh: 2; SENP8 block-2: 31

Results for Nc1ccc(S(=O)(=O)NNC(=O)C(=O)NNc2ccccn2)cc1 ?
SENP7 inh: 9; UBC13 inh: 93*; SENP6 block: -2; SENP8 block-1: 10; Apaf-1 inh: -7; SENP8 block-2: 1

Results for C[C@H]1[C@@H](Cc2cc(Cl)cc(Cl)c2)N(c2ccccc2)c2ccccc2CN1Cc1ccccc1 ?
SENP8 block-1: -52

How did CS(=O)c1nc(-c2ccc(Br)cc2)cc(-c2ccccc2)c1C#N (stereo not given) do in these assays?
SENP7 inh: -12; UBC13 inh: 3; SENP6 block: -38; SENP8 block-1: -23; Apaf-1 inh: 55*; SENP8 block-2: -7

How did Cc1ccc(S(=O)(=O)NCc2ccccc2NS(=O)(=O)c2ccc(C)cc2)cc1 do in these assays?
SENP8 block-1: 12

Results for COc1ccc(N=CC2=C(Nc3ccc(OC)cc3)c3c(C)nn(-c4ccccn4)c3CC2)cc1 ?
SENP7 inh: 15; UBC13 inh: -44; SENP6 block: 50; Apaf-1 inh: 93*; SENP8 block-2: 12
